Square brackets hold non-standard residues; d marks the D form. Peptide text beside a SMILES is read from it. Gly(Nα-4-Cl-benzyl) = O=C(O)CNCc1ccc(Cl)cc1; N(4-F-Bzl)Gly = O=C(O)CNCc1ccc(F)cc1; Gly(N-(CH2)6NH2) = NCCCCCCNCC(=O)O; Gly(N-2-aminoethyl) = NCCNCC(=O)O; N(isopentyl)Gly = CC(C)CCNCC(=O)O; Nspe = C[C@H](NCC(=O)O)c1ccccc1; NhArg = N=C(N)NCCCCNCC(=O)O; Nphe = O=C(O)CNCc1ccccc1; Nlys = NCCCCNCC(=O)O
How the values were obtained:
[1] = Selectivity index, ratio of ED50 for human HepG2 cells to MIC for Staphylococcus aureus 3R7089 strain Oxford/ATCC 9144; format: toxicity; settings: read-out: Selectivity Index
[2] = Selectivity index, ratio of ED50 for human HaCaT cells to MIC for Staphylococcus epidermidis clinical isolate; format: toxicity; settings: read-out: Selectivity Index
[3] = Selectivity index, ratio of ED50 for human HepG2 cells to MIC for Staphylococcus epidermidis clinical isolate; format: toxicity; settings: read-out: Selectivity Index
[4] = Selectivity index, ratio of ED50 for human HaCaT cells to MIC for Staphylococcus aureus 3R7089 strain Oxford/ATCC 9144; format: toxicity; settings: read-out: Selectivity Index
[5] = Cytotoxicity against human HaCaT cells assessed as reduction in cell viability pretreated for 1 hr followed by DMEM addition measured after 24 hrs by alamar blue assay; format: cell-based; settings: read-out: ED50
In short: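 HaCaT keratinocytes are grown in DMEM high glucose with 10% FBS and 1% P/S and seeded at 2x10^4 cells/well 24 h before treatment. Compound dilution series run 2–100 µM (5 mM DMSO stocks) in 50 µL for 1 h, then medium is added for 24 h at 37 °C, 5% CO2. alamarBlue is read after 1 h (Ex 540/Em 620). Triplicate, ≥2 occasions; ED50 from dose-response; amphotericin B positive control.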

[6] = Cytotoxicity against human HepG2 cells assessed as reduction in cell viability pretreated for 1 hr followed by DMEM addition measured after 24 hrs by alamar blue assay; format: cell-based; settings: read-out: ED50
In short: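 HepG2 cells are kept in DMEM high glucose with 10% heat-inactivated FBS and 1% P/S at 37 °C, 5% CO2, and seeded at 2x10^4 cells/well one day ahead. They are exposed to compounds (100 to 3 µM, from 5 mM DMSO stocks) in 50 µL for 1 h. Medium is then added and cells incubated 24 h. alamarBlue is read after 2 h (Ex 560/Em 600). Triplicate on ≥2 occasions; ED50 from dose-response; DMSO negative control.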

[7] = Selectivity index, ratio of ED50 for human HepG2 cells to MIC for Escherichia coli K-12 W3110 ATCC 27325; format: toxicity; settings: read-out: Selectivity Index
[8] = Selectivity index, ratio of ED50 for human HaCaT cells to MIC for Escherichia coli K-12 W3110 ATCC 27325; format: toxicity; settings: read-out: Selectivity Index
[9] = Selectivity index, ratio of ED50 for human HepG2 cells to MIC for Pseudomonas aeruginosa PAO1 ATCC 15692; format: toxicity; settings: read-out: Selectivity Index
[10] = Selectivity index, ratio of ED50 for human HaCaT cells to MIC for Pseudomonas aeruginosa PAO1 ATCC 15692; format: toxicity; settings: read-out: Selectivity Index
Pseudomonas aeruginosa = assay: Antibacterial activity against Pseudomonas aeruginosa PAO1 ATCC 15692 incubated for 16 hrs under shaking condition; format: functional; settings: PAO1 ATCC 15692, 16 h
In short: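 Broth microdilution (Andrews method) in Iso-sensitest broth. Overnight cultures are adjusted to A650 0.07 (0.5 McFarland) and diluted ten-fold. Compounds come from 5 mM DMSO stocks, 2-fold serially diluted, final 2–100 μM in a 1:1 inoculum:compound mix. Incubation is 37 °C for 16 h with shaking. MIC is the lowest concentration giving complete growth inhibition, read by absorbance; triplicate.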

Row | MIC (Pseudomonas aeruginosa) | SMILES | selectivity ratio [1] | selectivity ratio [2] | selectivity ratio [3] | selectivity ratio [4] | CC50 at 24 h [5] | CC50 at 24 h [6] | selectivity ratio [7] | selectivity ratio [8] | selectivity ratio [9] | selectivity ratio [10]
1 | – | C[C@@H](c1ccccc1)N(CC(N)=O)C(=O)CN(Cc1ccc(F)cc1)C(=O)CN(CCCCN)C(=O)CN(C(=O)CN(Cc1ccc(F)cc1)C(=O)CN(CCCCN)C(=O)CN(C(=O)CN(Cc1ccc(F)cc1)C(=O)CN(CCCCN)C(=O)CN(C(=O)CN(Cc1ccc(F)cc1)C(=O)CNCCCCN)[C@@H](C)c1ccccc1)[C@@H](C)c1ccccc1)[C@@H](C)c1ccccc1 | 13 | 10 | 13 | 10 | – | – | – | – | – | –
2 | – | NCCNCC(=O)N(CC(=O)N(CC(=O)N(CCN)CC(=O)N(CC(=O)N(CC(=O)N(CCN)CC(=O)N(CC(=O)N(CC(=O)N(CCN)CC(=O)N(CC(=O)N(CC(N)=O)Cc1ccccc1)Cc1ccccc1)Cc1ccccc1)Cc1ccccc1)Cc1ccccc1)Cc1ccccc1)Cc1ccccc1)Cc1ccccc1 (H-[Gly(N-2-aminoethyl)][Nphe][Nphe][Gly(N-2-aminoethyl)][Nphe][Nphe][Gly(N-2-aminoethyl)][Nphe][Nphe][Gly(N-2-aminoethyl)][Nphe][Nphe]-NH2) | – | 17 | 17 | – | > 100 µM | > 100 µM | 8 | 8 | – | –
3 | – | C[C@@H](c1ccccc1)N(CC(N)=O)C(=O)CN(C(=O)CN(CCCCCCN)C(=O)CN(C(=O)CN(C(=O)CN(CCCCCCN)C(=O)CN(C(=O)CN(C(=O)CN(CCCCCCN)C(=O)CN(C(=O)CN(C(=O)CNCCCCCCN)[C@@H](C)c1ccccc1)[C@@H](C)c1ccccc1)[C@@H](C)c1ccccc1)[C@@H](C)c1ccccc1)[C@@H](C)c1ccccc1)[C@@H](C)c1ccccc1)[C@@H](C)c1ccccc1 (H-[Gly(N-(CH2)6NH2)][Nspe][Nspe][Gly(N-(CH2)6NH2)][Nspe][Nspe][Gly(N-(CH2)6NH2)][Nspe][Nspe][Gly(N-(CH2)6NH2)][Nspe][Nspe]-NH2) | 21 | 12 | 21 | 12 | – | – | – | – | 1 | 0
4 | > 100 µM | CC(C)CCN(CC(=O)N(CC(N)=O)[C@@H](C)c1ccccc1)C(=O)CN(CCCCNC(=N)N)C(=O)CN(C(=O)CN(CCC(C)C)C(=O)CN(CCCCNC(=N)N)C(=O)CN(C(=O)CN(CCC(C)C)C(=O)CNCCCCNC(=N)N)[C@@H](C)c1ccccc1)[C@@H](C)c1ccccc1 (H-[NhArg][N(isopentyl)Gly][Nspe][NhArg][N(isopentyl)Gly][Nspe][NhArg][N(isopentyl)Gly][Nspe]-NH2) | – | – | – | – | – | – | – | – | – | –
5 | – | N=C(N)NCCCCNCC(=O)N(CC(=O)N(CC(=O)N(CCCCNC(=N)N)CC(=O)N(CC(=O)N(CC(=O)N(CCCCNC(=N)N)CC(=O)N(CC(=O)N(CC(=O)N(CCCCNC(=N)N)CC(=O)N(CC(=O)N(CC(N)=O)Cc1ccccc1)Cc1ccccc1)Cc1ccccc1)Cc1ccccc1)Cc1ccccc1)Cc1ccccc1)Cc1ccccc1)Cc1ccccc1 (H-[NhArg][Nphe][Nphe][NhArg][Nphe][Nphe][NhArg][Nphe][Nphe][NhArg][Nphe][Nphe]-NH2) | – | 50 | – | – | > 100 µM | – | – | 17 | – | 4
6 | – | C[C@@H](c1ccccc1)N(CC(N)=O)C(=O)CN(C(=O)CN(CCCCN)C(=O)CN(C(=O)CN(C(=O)CN(CCCCN)C(=O)CN(C(=O)CN(C(=O)CN(CCCCNC(=N)N)C(=O)CN(C(=O)CN(C(=O)CNCCCCNC(=N)N)[C@@H](C)c1ccccc1)[C@@H](C)c1ccccc1)[C@@H](C)c1ccccc1)[C@@H](C)c1ccccc1)[C@@H](C)c1ccccc1)[C@@H](C)c1ccccc1)[C@@H](C)c1ccccc1 (H-[NhArg][Nspe][Nspe][NhArg][Nspe][Nspe][Nlys][Nspe][Nspe][Nlys][Nspe][Nspe]-NH2) | – | – | – | 1 | – | – | – | 1 | – | 1
7 | – | C[C@@H](c1ccccc1)N(CC(N)=O)C(=O)CN(C(=O)CN(CCCCN)C(=O)CN(C(=O)CN(C(=O)CN(CCCCNC(=N)N)C(=O)CN(C(=O)CN(C(=O)CN(CCCCN)C(=O)CN(C(=O)CN(C(=O)CNCCCCNC(=N)N)[C@@H](C)c1ccccc1)[C@@H](C)c1ccccc1)[C@@H](C)c1ccccc1)[C@@H](C)c1ccccc1)[C@@H](C)c1ccccc1)[C@@H](C)c1ccccc1)[C@@H](C)c1ccccc1 (H-[NhArg][Nspe][Nspe][Nlys][Nspe][Nspe][NhArg][Nspe][Nspe][Nlys][Nspe][Nspe]-NH2) | – | – | – | 2 | – | – | 2 | 2 | – | –
8 | – | NCCCCNCC(=O)N(CC(=O)N(CC(=O)N(CCCCN)CC(=O)N(CC(=O)N(CC(=O)N(CCCCN)CC(=O)N(CC(=O)N(CC(N)=O)Cc1ccc(Cl)cc1)Cc1ccc(Cl)cc1)Cc1ccc(Cl)cc1)Cc1ccc(Cl)cc1)Cc1ccc(Cl)cc1)Cc1ccc(Cl)cc1 (H-[Nlys][Gly(Nα-4-Cl-benzyl)][Gly(Nα-4-Cl-benzyl)][Nlys][Gly(Nα-4-Cl-benzyl)][Gly(Nα-4-Cl-benzyl)][Nlys][Gly(Nα-4-Cl-benzyl)][Gly(Nα-4-Cl-benzyl)]-NH2) | 8 | 11 | 12 | 7 | – | – | – | – | 1 | 1
9 | – | NCCCCNCC(=O)N(CC(=O)N(CC(=O)N(CCCCN)CC(=O)N(CC(=O)N(CC(=O)N(CCCCN)CC(=O)N(CC(=O)N(CC(N)=O)Cc1ccc(F)cc1)Cc1ccc(F)cc1)Cc1ccc(F)cc1)Cc1ccc(F)cc1)Cc1ccc(F)cc1)Cc1ccc(F)cc1 (H-[Nlys][N(4-F-Bzl)Gly][N(4-F-Bzl)Gly][Nlys][N(4-F-Bzl)Gly][N(4-F-Bzl)Gly][Nlys][N(4-F-Bzl)Gly][N(4-F-Bzl)Gly]-NH2) | 15 | 33 | 15 | 33 | > 100 µM | – | 3 | 6 | – | –
10 | – | NCCCCNCC(=O)N(CC(=O)N(CC(=O)N(CCCCN)CC(=O)N(CC(=O)N(CC(=O)N(CCCCN)CC(=O)N(CC(=O)N(CC(=O)N(CCCCN)CC(=O)N(CC(=O)N(CC(N)=O)Cc1ccc(F)cc1)Cc1ccc(F)cc1)Cc1ccc(F)cc1)Cc1ccc(F)cc1)Cc1ccc(F)cc1)Cc1ccc(F)cc1)Cc1ccc(F)cc1)Cc1ccc(F)cc1 (H-[Nlys][N(4-F-Bzl)Gly][N(4-F-Bzl)Gly][Nlys][N(4-F-Bzl)Gly][N(4-F-Bzl)Gly][Nlys][N(4-F-Bzl)Gly][N(4-F-Bzl)Gly][Nlys][N(4-F-Bzl)Gly][N(4-F-Bzl)Gly]-NH2) | 15 | 46 | 30 | 23 | – | – | 2 | 4 | – | –
11 | – | NCCCCNCC(=O)N(CC(=O)N(CC(=O)N(CCCCN)CC(=O)N(CC(=O)N(CC(=O)N(CCCCN)CC(=O)N(CC(=O)N(CC(=O)N(CCCCN)CC(=O)N(CC(=O)N(CC(N)=O)Cc1ccccc1)Cc1ccccc1)Cc1ccccc1)Cc1ccccc1)Cc1ccccc1)Cc1ccccc1)Cc1ccccc1)Cc1ccccc1 (H-[Nlys][Nphe][Nphe][Nlys][Nphe][Nphe][Nlys][Nphe][Nphe][Nlys][Nphe][Nphe]-NH2) | 33 | 18 | 50 | 12 | – | > 100 µM | 8 | 3 | – | –
12 | – | C[C@@H](c1ccccc1)N(CC(N)=O)C(=O)CN(C(=O)CN(CCCCN)C(=O)CN(C(=O)CN(C(=O)CN(CCCCN)C(=O)CN(C(=O)CN(C(=O)CN(CCCCNC(=N)N)C(=O)CN(C(=O)CN(C(=O)CNCCCCN)[C@@H](C)c1ccccc1)[C@@H](C)c1ccccc1)[C@@H](C)c1ccccc1)[C@@H](C)c1ccccc1)[C@@H](C)c1ccccc1)[C@@H](C)c1ccccc1)[C@@H](C)c1ccccc1 (H-[Nlys][Nspe][Nspe][NhArg][Nspe][Nspe][Nlys][Nspe][Nspe][Nlys][Nspe][Nspe]-NH2) | – | – | – | 2 | – | – | 2 | 2 | – | 2
13 | – | C[C@@H](c1ccccc1)N(CC(N)=O)C(=O)CN(C(=O)CN(CCCCNC(=N)N)C(=O)CN(C(=O)CN(C(=O)CN(CCCCNC(=N)N)C(=O)CN(C(=O)CN(C(=O)CN(CCCCN)C(=O)CN(C(=O)CN(C(=O)CNCCCCN)[C@@H](C)c1ccccc1)[C@@H](C)c1ccccc1)[C@@H](C)c1ccccc1)[C@@H](C)c1ccccc1)[C@@H](C)c1ccccc1)[C@@H](C)c1ccccc1)[C@@H](C)c1ccccc1 (H-[Nlys][Nspe][Nspe][Nlys][Nspe][Nspe][NhArg][Nspe][Nspe][NhArg][Nspe][Nspe]-NH2) | – | – | – | 6 | > 100 µM | – | – | 6 | – | 3

From ChEMBL document CHEMBL4261490, “Exploring the links between peptoid antibacterial activity and toxicity” (Medchemcomm, 2017)
